Results from ChEMBL document CHEMBL4373712, “Bioactivatable Pseudotripeptidization of Cyclic Dipeptides To Increase the Affinity toward Oligopeptide Transporter 1 for Enhanced Oral Absorption: An Application to Cyclo(l-Hyp-l-Ser) (JBP485)” (J Med Chem, 2019).

How the values were obtained:
[1] = target: T1, Solute carrier family 15 member 1 (Homo sapiens, UniProt P46059); test: Substrate activity at PEPT1 in human Caco2 cells assessed as inhibition of Gly-Sar uptake measured after 10 mins by UPLC-MS/MS analysis; format: cell-based
T1 sequence (P46059 whole entry): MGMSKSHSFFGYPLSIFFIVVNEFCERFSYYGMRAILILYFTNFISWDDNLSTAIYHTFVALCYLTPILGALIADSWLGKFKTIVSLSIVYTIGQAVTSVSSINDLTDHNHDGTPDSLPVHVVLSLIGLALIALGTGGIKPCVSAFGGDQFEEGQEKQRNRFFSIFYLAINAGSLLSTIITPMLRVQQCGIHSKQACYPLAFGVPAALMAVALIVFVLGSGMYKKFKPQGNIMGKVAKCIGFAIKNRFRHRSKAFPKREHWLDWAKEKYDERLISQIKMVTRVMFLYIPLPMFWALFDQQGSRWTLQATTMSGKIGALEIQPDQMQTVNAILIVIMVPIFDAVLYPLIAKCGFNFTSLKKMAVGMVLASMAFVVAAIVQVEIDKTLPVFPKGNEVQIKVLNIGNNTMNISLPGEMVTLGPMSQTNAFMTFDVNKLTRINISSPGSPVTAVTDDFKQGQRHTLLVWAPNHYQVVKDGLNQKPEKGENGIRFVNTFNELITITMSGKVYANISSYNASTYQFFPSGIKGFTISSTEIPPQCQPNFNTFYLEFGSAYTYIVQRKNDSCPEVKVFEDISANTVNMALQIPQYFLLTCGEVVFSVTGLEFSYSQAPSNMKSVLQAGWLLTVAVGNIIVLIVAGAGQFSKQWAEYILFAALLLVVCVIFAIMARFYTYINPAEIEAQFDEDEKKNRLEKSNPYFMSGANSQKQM
Outline: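 Caco-2 cells with 0.5 mM Gly-Sar probe substrate and competitor at 0.5–50 mM. IC50 by nonlinear fitting; n=3.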

[2] = target: T1, Solute carrier family 15 member 1; test: Substrate activity at PEPT1 in human Caco2 cells assessed as protein-mediated drug uptake at 0.5 mM measured after 10 mins in pH 6 HBSS buffer by UPLC-MS/MS analysis; format: ADME, cell-based; conditions: caco-2, pH 6, 10 min, 500 µM
Outline: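 Caco-2 cells incubated 10 min with 0.5 mM compound in HBSS at pH 6.0 or pH 7.4, washed three times in ice-cold PBS pH 7.4, homogenised. Protein by DC assay; drug by UPLC-MS/MS; n=3.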

Rattus norvegicus = test: Anti-hepatitis activity in ANIT-induced po dosed Sprague-Dawley rat model of cholestasis assessed as reduction in serum total bilirubin level administered 30 mins prior to ANIT challenge and subsequent dosing at 8, 22, 32, and 46 hrs post ANIT challenge and measured 48 hrs post ANIT challenge; format: functional, organism-based
Outline: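 Male SD rats, 6 weeks old, fasted 12 h, 6 per group. Cholestasis induced by ANIT 50 mg/kg ip in olive oil. Test agents were given in water; UDCA 100 mg/kg was given orally in CMC-Na. Dosing at 30 min before and 8, 22, 32 and 46 h after ANIT. Serum taken from the abdominal aorta under chloral hydrate anesthesia at 48 h; total bilirubin measured with an assay kit.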

[3] = target: T2, Solute carrier family 22 member 3 (Homo sapiens, UniProt O75751); test: Substrate activity at OCT3 in human Caco2 cells assessed as protein-mediated drug uptake at 0.5 mM measured after 10 mins in absence of OCT1 substrate metformin by UPLC-MS/MS analysis; format: ADME, cell-based; conditions: caco-2, 10 min, 500 µM
T2 sequence (O75751 whole entry): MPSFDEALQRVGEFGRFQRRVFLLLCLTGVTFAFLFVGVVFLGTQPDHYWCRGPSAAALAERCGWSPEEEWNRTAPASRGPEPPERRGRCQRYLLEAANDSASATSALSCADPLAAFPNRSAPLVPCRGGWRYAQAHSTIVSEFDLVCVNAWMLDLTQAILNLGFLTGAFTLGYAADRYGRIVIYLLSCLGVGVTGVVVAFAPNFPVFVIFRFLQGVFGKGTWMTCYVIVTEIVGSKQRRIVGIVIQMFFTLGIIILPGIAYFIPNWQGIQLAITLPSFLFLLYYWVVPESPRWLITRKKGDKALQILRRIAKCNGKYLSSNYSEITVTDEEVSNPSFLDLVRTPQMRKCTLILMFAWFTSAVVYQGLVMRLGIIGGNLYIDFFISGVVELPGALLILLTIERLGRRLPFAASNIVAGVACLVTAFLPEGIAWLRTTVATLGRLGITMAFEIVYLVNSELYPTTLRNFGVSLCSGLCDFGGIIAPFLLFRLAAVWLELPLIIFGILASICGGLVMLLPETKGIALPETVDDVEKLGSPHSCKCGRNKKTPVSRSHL
Outline: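 Caco-2 cells in 24-well plates took up 0.5 mM compound for 10 min at 37 °C, with or without 50 mM captopril ([…]) or metformin (OCT1-3 substrate). Cells were washed in ice-cold PBS and homogenised in water; lysate protein was measured and drug assayed by UPLC-MS/MS. n=3.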

[4] = Half life in pH 6.8 simulated intestinal fluid at 5 mM by HPLC analysis; format: ADME
Outline: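 Compound at 5 mM in 0.1 M HCl, pH 4.5 acetate buffer, pH 5.8/6.8/7.2 phosphate buffers, SGF (pH 1.2) and SIF (pH 6.8), prepared per Chinese Pharmacopoeia. Samples taken at 0-20 h and analyzed by HPLC-UV. k = 2.303×slope of log C versus time; t1/2 = 0.693/k.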

[5] = target: T3, Solute carrier family 15 member 1 (Rattus norvegicus, UniProt P51574); test: Ratio of compound effect for substrate activity at PEPT1 in Sprague-Dawley rat jejunum assessed as effective permeability in absence of non-metabolized PEPT1 substrate Gly-Sar to compound effect for substrate activity at PEPT1 in Sprague-Dawley rat jejunum assessed as effective permeability in presence of non-metabolized PEPT1 substrate Gly-Sar; format: ADME
T3 sequence (P51574 whole entry): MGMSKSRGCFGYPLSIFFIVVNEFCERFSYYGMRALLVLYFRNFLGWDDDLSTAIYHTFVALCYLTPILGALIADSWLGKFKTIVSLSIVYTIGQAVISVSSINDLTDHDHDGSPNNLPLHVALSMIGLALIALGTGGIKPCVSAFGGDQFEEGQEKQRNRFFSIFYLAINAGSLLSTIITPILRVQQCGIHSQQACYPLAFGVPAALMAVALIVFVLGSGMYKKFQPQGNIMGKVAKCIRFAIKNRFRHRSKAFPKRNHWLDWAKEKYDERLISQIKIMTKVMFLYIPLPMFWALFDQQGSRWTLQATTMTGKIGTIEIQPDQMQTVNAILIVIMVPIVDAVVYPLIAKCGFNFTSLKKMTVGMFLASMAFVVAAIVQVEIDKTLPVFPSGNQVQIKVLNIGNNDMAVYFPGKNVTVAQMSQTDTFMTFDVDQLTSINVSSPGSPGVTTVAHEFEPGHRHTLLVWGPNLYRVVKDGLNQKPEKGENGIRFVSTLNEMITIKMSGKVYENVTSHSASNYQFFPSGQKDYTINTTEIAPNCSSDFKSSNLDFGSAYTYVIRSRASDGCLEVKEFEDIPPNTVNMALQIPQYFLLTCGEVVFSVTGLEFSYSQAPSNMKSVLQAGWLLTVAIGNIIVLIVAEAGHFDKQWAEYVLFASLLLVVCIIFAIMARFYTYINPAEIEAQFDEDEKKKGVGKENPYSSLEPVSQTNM

| Compound | IC50 [1] [mM] | Drug uptake [2] | Activity (Rattus norvegicus) | Drug uptake [3] | half-life at 5000 µM [4] [h] | Ratio [5] |
| --- | --- | --- | --- | --- | --- | --- |
| O=C1N[C@@H](CO)C(=O)N2C[C@H](O)C[C@@H]12 | 18.2 | Active | Dose-dependent effect | Not Active | > 20 | 2.5 |
| CC(C)[C@H](N)C(=O)OC[C@@H]1NC(=O)[C@@H]2C[C@@H](O)CN2C1=O | 2.9 | Active | Dose-dependent effect | Not Active | 7.9 | 6.8 |
